# From PubChem
# T cruzi repl: inhibitors of intracellular T. cruzi growth, primary screen, luminescence, NIH3T3 host cells | T. cruzi beta-gal in NIH3T3, 90 h | inhibition, % (test concentration not listed) | 300,000 compounds, 1.4% hits;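 active = mean inhibition across valid replicates above about 55%, limit read from the data; inconclusive = mean below that limit but half or more replicates reach it; inactive = mean below it, under half of replicates reach it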;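 also: signal also drops with host cell toxicity which is not excluded here; 0% = plate median of DMSO wells and 100% = zero luminescence signal; higher percent means less beta-gal luminescence so fewer parasites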
#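 Material: NIH/3T3 host cells with β-galactosidase reporter T. cruzi; Input: 5,000 host fibroblasts per well; Medium: DMEM, 2% fetal bovine serum; Compound: 50 nL DMSO compound solution per well; Schedule: 3 h host attachment, then at least 90 h co-culture; Detection: luminescent β-galactosidase signal after 60 min lysis.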
# CHOP UPR activ: activators of apoptotic CHOP UPR arm, primary screen, cell-based, CHO-CHOP luciferase reporter, luminescence, uHTS; UPR activation; percent of tunicamycin response over DMSO baseline; activation, % at 10 µM; 330,000 compounds, 0.34% hits; AID 449763, 2010;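 active = at 10 µM dose, activation of 40% or more, normalized to positive control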;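 also: 100% = tunicamycin at 10 µg/mL and 0% = DMSO alone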
#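 Test system: CHO CHOP reporter cells. Input: 500 CHO-CHOP cells per well. Medium: F12 with 10% FBS. Technique: luciferase luminescence. Measure: percent activation relative to tunicamycin control. Dosing: 10 µM compound, 0.5% DMSO. Timing: 16-18 h cell attachment, then 6 h compound exposure, 37 °C.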
# UPR XBP1 act: activators of adaptive XBP1 UPR arm, primary screen, cell-based, CHO-XBP1 luciferase reporter, luminescence, uHTS. activation, % at 20 µM. 330,000 compounds, 0.33% hits. IRE1-XBP1 UPR activation; percent of tunicamycin response, DMSO as zero;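 active = versus positive control, 20 µM dose yields 30% or more activation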;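 also: 100% = tunicamycin at 10 µg/mL and 0% = DMSO only wells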
#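 Test system: CHO-XBP1 luciferase reporter cells | Buffer or medium: Serum-containing F12 medium, 10% FBS | Schedule: 6 h compound exposure at 37 °C, 5% CO2 | Detection: Steady-Glo luciferase glow luminescence, 10 min after reagent addition | Read-out basis: Activation, % of tunicamycin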
# Lmaj promast: Leishmania major promastigote growth inhibition, primary screen; Leishmania major promastigotes, resazurin fluorescence viability; inhibition, % at 10 µM; 200,000 compounds, 9% hits; in the data active = inhibition above about 50%;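 also: promastigotes grown with compound for 44 hours at 28 °C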
# CHOP inh: inhibitors of CHOP promoter induction, primary screen, cell-based, unfolded protein response, luciferase reporter | CHO-K1 CHOP-promoter luciferase, tunicamycin-induced, 15-18 h | inhibition, % at 10 µM | 220,000 compounds, 3.8% hits | AID 2732, 2010;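 active = compounds that reduced the stress-induced luciferase reporter signal by more than about 70% of percent inhibition, limit read from the data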;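 also: 0% = tunicamycin plus vehicle and 100% = wells without tunicamycin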
# Dynein cargo inh: inhibitors of GR-EGFP nuclear translocation, primary screen, dynein cargo transport inhibitor project, imaging, high-content, 3617.4 mouse cells | AID 1381, 2008 | test concentration mostly 20 µM; stimulated with dexamethasone, 1 µM; stronger effect = lower value | 220,000 compounds, 0.47% hits | z-score, hits read low;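 active = plate z-score of nuclear minus cytoplasmic receptor signal below a set negative limit, without overly bright fluorescence or cell loss, cut at about -3.5 in these data, passing the limit was not always enough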;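 also: z-score of nuclear minus cytoplasmic ring GR-EGFP intensity difference per well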
#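 Buffer or medium: tet-free, stripped-serum medium; Also added: dexamethasone, 1.0 µM final; Technique: high-content fluorescence imaging after fixation; Times: 48 h induction, 1 h compound, 30 min dex at 37 °C; Read-out: per-cell GR-EGFP intensity, nucleus versus surrounding cytoplasmic ring, well-averaged.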
# Starred values were filed as active, the others as inactive; ? = inconclusive; · = not tested or not shown. The full list was thinned out, with hits kept by preference.
SMILES,T cruzi repl,CHOP UPR activ,UPR XBP1 act,Lmaj promast,CHOP inh,Dynein cargo inh
N=c1ccn(CC(=O)c2ccc(-c3ccccc3)cc2)cc1,58*,-1,0,99*,-10,2.8
CC(C)(C)c1ccc(S(=O)(=O)N2CCN(CCC#N)CC2)cc1,1,-1,-3,56*,8,-1.1
COc1cc(CN2CCC(C(=O)N3CCC(C)CC3)CC2)cc(Br)c1O,-13,1,-1,82*,-4,-0.13
Cc1cc(C)c(S(=O)(=O)/N=C2/C=C(Sc3ncn[nH]3)C(=O)c3ccccc32)cc1C,·,·,·,100*,109*,-6.6*
C(=N\Nc1nc2ccccc2[nH]1)/c1ccncc1,-15,3,-1,14,-7,0.88
CCC1CCCCN1CCCNC(=O)C1CCN(S(=O)(=O)N2CCCCC2)CC1 (configuration not stated),12,-2,-2,5,9,0.14
FC(F)(F)c1nc(Oc2ccccc2)c2ccccc2n1,1,-1,4,0,83*,-0.11
Brc1ccc(OCCCOc2cccc3cccnc23)cc1,6,2,-2,·,·,·
Nc1ccc(-c2nc3ccc(N)cc3[nH]2)cc1,-12,1,-9,11,23,2.6
COc1cc(C(=O)NC(=S)Nc2ccc(N3CCCC3)cc2)cc(OC)c1OC,33,1,0,8,75*,2.6
Brc1ccc(-n2cnc(-c3ccccc3)c2)cc1,-4,5,-1,·,·,·
NC1(C(=O)O)CCc2cc(C(=O)O)ccc21 (configuration not stated),·,·,·,·,-7,·
CC1(C)CC(NCCN2CCN(C3=CC(=C(C#N)C#N)CC(C)(C)C3)CC2)=CC(=C(C#N)C#N)C1,86*,1,-2,15,16,0.45
COc1ccc(CCNC(=O)c2cccnc2Cl)cc1OC,-1,2,1,·,·,·
CCc1nc(C)cn1S(=O)(=O)c1ccc([N+](=O)[O-])cc1,-3,0,0,100*,12,-0.69
O=C(CSc1ncnc2c1oc1ccccc12)Nc1cccc(C(F)(F)F)c1,-14,-2,-1,12,79*,1.3
N=C1S/C(=C\c2ccco2)C(=O)N1c1nccs1,56*,11,10,90*,-2,0.44
Cc1cccc(N2CCN(C(=O)C(NS(=O)(=O)c3cccs3)c3ccccc3)CC2)c1C (configuration not stated),-10,2,0,62*,21,-0.74
O=C(CN1c2cccc3cccc(c23)S1(=O)=O)N1CCN(c2ccccc2)CC1,·,1,0,·,·,·
O=C(NCCSCc1c(F)cccc1Cl)c1ccc(CN2CCOCC2)cc1,12,1,-3,80*,-23,-0.43
COc1cc(/C=N/N=C2\CC3CCC2(C)C3(C)C)ccc1O (configuration not stated),-1,1,-1,-1,77*,-1.1
O=C(OCC(=O)N1CCCc2ccccc21)c1cc(Br)ccc1O,-14,-1,-1,·,·,·
COCCN1C(=O)/C(=C/c2ccc(Oc3ccc([N+](=O)[O-])cn3)c(OC)c2)SC1=Nc1ccccc1,2,1,-1,100*,10,-0.0042
